This note sets out measurements from ChEMBL document CHEMBL2417373, “Substituted tetrahydroisoquinolines as selective antagonists for the orexin 1 receptor” (J Med Chem, 2013).

Activity calls are given as the source filed them. The calls are words filed in the database; no cut-off is given here.

One data set addresses T1, Orexin receptor type 2 (Homo sapiens, UniProt O43614).
T1 sequence (O43614 whole entry): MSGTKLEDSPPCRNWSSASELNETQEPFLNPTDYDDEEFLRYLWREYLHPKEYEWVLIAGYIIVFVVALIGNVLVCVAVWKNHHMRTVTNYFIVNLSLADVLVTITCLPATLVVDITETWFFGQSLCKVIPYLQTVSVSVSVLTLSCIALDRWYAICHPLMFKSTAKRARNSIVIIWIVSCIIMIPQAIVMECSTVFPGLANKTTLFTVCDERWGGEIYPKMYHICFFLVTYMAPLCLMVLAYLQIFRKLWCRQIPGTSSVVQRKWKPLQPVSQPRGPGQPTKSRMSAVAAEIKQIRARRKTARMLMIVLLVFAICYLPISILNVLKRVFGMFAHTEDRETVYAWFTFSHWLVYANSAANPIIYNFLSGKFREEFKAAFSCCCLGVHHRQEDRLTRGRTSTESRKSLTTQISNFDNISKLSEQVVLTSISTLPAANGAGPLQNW
Briefly: Antagonist activity at OX2 receptor (unknown origin).

The species entered for the next data set is Homo sapiens. Briefly: Selectivity ratio of Ke for OX2 receptor (unknown origin) to Ke for OX1 receptor (unknown origin).
For data set [1], the target named is T2, Orexin/Hypocretin receptor type 1 (Homo sapiens) (UniProt O43613).
T2 sequence (whole entry): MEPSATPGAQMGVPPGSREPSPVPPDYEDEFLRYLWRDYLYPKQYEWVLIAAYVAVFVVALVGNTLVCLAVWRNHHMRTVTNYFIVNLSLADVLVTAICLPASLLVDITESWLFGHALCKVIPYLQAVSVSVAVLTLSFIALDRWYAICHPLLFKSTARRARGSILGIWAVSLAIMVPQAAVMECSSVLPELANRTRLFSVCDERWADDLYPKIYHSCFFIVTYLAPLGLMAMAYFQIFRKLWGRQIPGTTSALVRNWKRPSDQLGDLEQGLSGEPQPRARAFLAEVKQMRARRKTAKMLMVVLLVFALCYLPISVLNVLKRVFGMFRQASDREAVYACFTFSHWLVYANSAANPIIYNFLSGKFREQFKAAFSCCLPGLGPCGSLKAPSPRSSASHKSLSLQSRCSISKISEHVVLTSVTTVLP
Briefly: Agonist activity at OX1 receptor (unknown origin) expressed in RD-HGA16 cells assessed as calcium mobilization at 10 uM by fluorescence assay. It counts as functional, cell-based.

Data set [2] concerns the target T2, Orexin/Hypocretin receptor type 1 (Homo sapiens). Briefly: Antagonist activity at OX1 receptor (unknown origin) expressed in RD-HGA16 cells assessed as inhibition orexin A-induced calcium mobilization by fluorescence assay. It counts as functional, cell-based.
Data set [3] has as its system Rattus norvegicus. Briefly: Antiaddictive activity in Sprague-Dawley rat assessed as reduction of cocaine-induced conditioned place preference at 20 mg/kg, ip administered 10 mins before cocaine challenge measured for 15 mins. Type of data set: functional, organism-based. On the set-up: dose 20 mg/kg. In a few lines:
(§1)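 Unbiased two-compartment place conditioning in rats. Pretest 30 min with free access, first 15 min scored. Rats excluded if >75% or <25% of time in one side. Eight alternating conditioning days, 30 min confinement, vehicle on odd days and drug on even days. In the combination group, compound was given 10 min before cocaine 10 mg/kg. Injection volume 1 mL/kg. Preference score = drug-side time on test day minus pretest.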

Data set [4] has as its system Rattus norvegicus. The data set can be described thus: Induction of conditioned place preference in Sprague-Dawley rat at 20 mg/kg, ip measured for 15 mins. Further details: dose 20 mg/kg, route intraperitoneal. Type of data set: organism-based. The settings on record: in vivo, 0.25 h. In a few lines:
as §1

Data set [5] addresses T3, Orexin receptor type 2 (Homo sapiens) (UniProt O43614).
T3 sequence (whole entry): T1 sequence (O43614 whole entry)
The data set can be described thus: Antagonist activity at OX2 receptor (unknown origin) expressed in RD-HGA16 cells assessed as inhibition orexin A-induced calcium mobilization by fluorescence assay. It counts as functional, cell-based. For orientation: A change in cytosolic calcium serves as a functional read-out for many receptors and channels.

With `CNC(=O)[C@@H](c1ccccc1)N1CCc2cc(OC)c(OC)cc2[C@@H]1CCc1ccc(C(F)(F)F)cc1` [ALMOREXANT], at Orexin receptor type 2, 8.1 µM corresponded to half-maximal inhibition (IC50).

As to `COc1ccc(CC2c3cc(OC)c(OC)cc3CCN2CC(=O)NCc2ccc(F)cc2)cc1OC` (stereo not drawn), in the data set listed under Homo sapiens, the Ratio was determined as 12.4. In addition, the result in data set [1] was inactive. Besides, the Ke(app) in data set [2] is 279 nM.

As for `COc1ccc(CC2c3cc(OCC(F)(F)F)c(OC)cc3CCN2CC(=O)NCc2cccnc2)cc1OC` (stereo not drawn), the result with Rattus norvegicus [3] was Active. For the same compound, the result in data set [1] was inactive. Besides, in data set [2], the Ke(app) was 8.5 nM. For the same compound, in the data set with Rattus norvegicus [4], the Activity entry was “Non-toxic”.

Consider `COc1ccc(CC2c3cc(OC)c(OC)cc3CCN2CC(=O)N[C@@H](C)c2ccccc2)cc1OC` (single isomer, unassigned; diastereomer 2), for which the Ratio in the data set listed under Homo sapiens was more than 125. Further, the Ke(app) in data set [5] was more than 10 µM; in data set [2] it was 80 nM. Moreover, the result in data set [1] was inactive.

Consider `COc1ccc(CC2c3cc(OS(=O)(=O)c4ccccc4)c(OC)cc3CCN2CC(=O)NCc2ccccc2)cc1OC` (stereo not drawn), for which, in the data set filed under Homo sapiens, the Ratio was 95.1. Also, the result in data set [1] was inactive. Moreover, the Ke(app) in data set [2] stood at 30.5 nM.

As for `COc1ccc(CC2c3cc(OC)c(OC)cc3CCN2CC(=O)Nc2ccccc2-c2ccccc2)cc1OC` (stereo not drawn), the Ratio in the data set listed under Homo sapiens amounted to 1.9. Further, in data set [1], the result was inactive. In addition, in data set [2], the Ke(app) came to 944 nM.

Regarding `CCCCOc1cc2c(cc1OC)CCN(CC(=O)NCc1ccccc1)C2Cc1ccc(OC)c(OC)c1` (stereo not drawn), in the data set filed under Homo sapiens, the Ratio came out at 34.6. Further, the result in data set [1] was inactive. Moreover, in data set [2], the Ke(app) came out at 54.7 nM.

For `CCCCCCCNC(=O)CN1CCc2cc(OC)c(OC)cc2C1Cc1ccc(OC)c(OC)c1` (stereo not drawn), the Ratio in the data set listed under Homo sapiens is 3.9. Also, the result in data set [1] was inactive. Besides, the Ke(app) in data set [2] amounted to 589 nM.

For `COc1ccc(CC2c3cc(OC)c(OC)cc3CCN2CC(=O)NC2CCCc3ccccc32)cc1OC` (stereo not drawn), in the data set filed under Homo sapiens, the Ratio amounted to 15.9. Moreover, in data set [1], the outcome was inactive. In addition, the Ke(app) in data set [2] is 41.1 nM.

Regarding `COc1ccc(CC2c3cc(OC)c(OC)cc3CCN2CC(=O)NCc2ccc(Cl)cc2)cc1OC` (stereo not drawn), the Ratio in the data set filed under Homo sapiens was determined as 14. The outcome in data set [1] was inactive. Further, in data set [2], the Ke(app) is 162 nM.

As for `COc1ccc(CC2c3cc(OCCC(C)C)c(OC)cc3CCN2CC(=O)NCc2ccccc2)cc1OC` (stereo not drawn), in the data set listed under Homo sapiens, the Ratio was 12. The outcome in data set [1] was inactive. In addition, the Ke(app) in data set [2] is 326 nM.

By IC50 is commonly meant the concentration that inhibits the measured activity by half. High values mean lower potency, low ones higher potency.
